Assay outcomes: PubChem, several laboratories
Ins promoter up: MIN6 insulin promoter up-regulation; AID 1625; MIN6 insulin promoter-GFP reporter, high-content imaging; stronger effect = higher value; 190,000 tested, 0.3% active; z-score at 5 µM;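 active = z-score above 3 at 5 µM with at least 500 cells counted in the well; inconclusive = wells under 500 cells, flagged as cytotoxic or low count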
m5-HT2A agonist: activates the mouse 5-HT2A serotonin receptor; CHO-K1 mHTR2A beta-arrestin complementation, luminescence; percent of 30 µM serotonin response; activation, % at 7.6 µM; P35363; 360,000 tested, 0.66% active;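 active = activation above a run cutoff, the mean activation of all tested compounds plus 3 SD, cut at about 14% in these data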;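 note: 0% = plate median of compound wells and 100% = 30 µM serotonin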
Target sequence (P35363 whole entry, looked up): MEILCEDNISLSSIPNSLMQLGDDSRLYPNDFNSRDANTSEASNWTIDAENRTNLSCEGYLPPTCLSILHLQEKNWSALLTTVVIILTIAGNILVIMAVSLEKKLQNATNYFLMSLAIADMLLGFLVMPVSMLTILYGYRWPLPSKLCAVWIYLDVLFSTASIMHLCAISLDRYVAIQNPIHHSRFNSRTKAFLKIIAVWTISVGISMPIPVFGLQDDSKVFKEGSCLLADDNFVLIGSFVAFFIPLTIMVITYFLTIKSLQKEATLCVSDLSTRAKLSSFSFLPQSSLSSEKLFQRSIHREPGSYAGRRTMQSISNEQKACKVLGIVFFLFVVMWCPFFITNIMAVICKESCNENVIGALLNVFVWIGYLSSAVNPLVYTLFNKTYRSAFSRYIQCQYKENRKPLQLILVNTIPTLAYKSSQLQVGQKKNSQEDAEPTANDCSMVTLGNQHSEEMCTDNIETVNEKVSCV
MIN6 prolif: induces beta-cell replication in MIN6 cells; proliferation, % at 10 µM; 330,000 tested, 0.29% active; MIN6 cells proliferation, ATPlite luminescence, 48 h; cells starved in 0.2% serum; 100% = growth in 10% serum;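 active = compounds whose signal lies at least 3.5 SD above the mean of all wells on their plate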;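 note: 0% = DMSO-treated cells in low-serum medium and 100% = 10% serum control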
Calb FLC: C. albicans growth modulation with fluconazole. C. albicans CaCi-2 + fluconazole, Alamar Blue growth, 48 h. growth inhibition, % (test concentration not listed). 300,000 tested, 0.57% active. AID 1979;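 active = growth inhibition above about 58% in most replicates, limit read from the data, passing the limit was not always enough; inconclusive = exactly half the replicates above a set limit; inactive = most replicates below a set limit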;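 note: all wells also contain fluconazole at 8 µg/ml as a sub-toxic cotreatment; 0% = median of DMSO wells and 100% = median of geldanamycin control wells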
SR-BI DiI inh: mouse SR-BI HDL lipid transfer inhibition | Q61009 | inhibition, % at 12.5 µM | 320,000 tested, 0.96% active | ldlA[mSR-BI] CHO cells, DiI-HDL uptake fluorescence, 3 h;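 active = mean replicate inhibition of at least 70% and a set share of replicates each scoring 70 or more; inconclusive = meets just one of the two criteria; inactive = fails both criteria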;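 note: 0% = median of neutral control wells and 100% = median of positive control wells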
SR-BI uptake up: SR-BI HDL lipid transfer activation; CHO ldlA[mSR-BI] cells, DiI-HDL uptake fluorescence, 3 h; 100 = double the neutral-control signal; activation, % at 12.5 µM; 320,000 tested, 0.096% active; AID 504775;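 active = mean replicate activation of at least 60% and every replicate at or above 60%; inconclusive = mean or all-replicate condition met, but not both; inactive = mean below 60% and not all replicates reaching 60%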;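 note: 0% = median plate neutral-control signal and 100% = twice that signal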
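Test system: SR-BI-overexpressing, LDLR-lacking CHO cells; Also added: labelled HDL, 10 µg/mL; Measured by: bottom-read cell fluorescence after medium removal, ex 550/em 595 nm; Timing: 3 h uptake period with compound, 37 °C; Buffer or medium: F12, 0.5% BSA, 25 mM HEPES; Doses: single compound concentration, delivered by pin transfer.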
OPRM1 ag: OPRM1 agonism in mouse HTR2A counterscreen; shares compounds with m5-HT2A agonist; U2OS OPRM1 beta-arrestin PathHunter, luminescence; DMSO 0%, DAMGO 9.3 µM 100%; activation, % at 9.3 µM; 2,300 tested, 5.3% active; AID 624380;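 active = mean activation above the mean of DMSO-only wells plus 3 SD, cut at about 0.5% in these data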
HTR2A ag conf: mouse HTR2A agonism confirmed; AID 624381; CHO-K1 PathHunter beta-arrestin recruitment, luminescence; DMSO 0%, 30 µM serotonin 100%; activation, % at 7.6 µM; shares compounds with m5-HT2A agonist; 2,300 tested, 19% active;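 active = mean activation across triplicates above the hit threshold derived in the original primary screen, cut at about 15% in these data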
* marks the source's active call; other numbers are inactive results; ? = inconclusive; . = no result given. Rows were chosen to be rich in hits. Some 2.4% of all compounds tested hit in one or more screens of this group.

SMILES	Ins promoter up	m5-HT2A agonist	MIN6 prolif	Calb FLC	SR-BI DiI inh	SR-BI uptake up	OPRM1 ag	HTR2A ag conf
CCC(=O)N1CCCC(C(=O)Nc2nc3ccccc3[nH]2)CC1 (stereo not given)	.	1.9	.	.	.	.	.	.
O=C(Nc1ccc2snnc2c1)N1CCSCC1	-0.47	17.3*	-0.8	-1.6	6.9	-6.9	0.2	3.0
O=C(CCc1nnc2n(Cc3ccc(F)cc3)c(=O)c3ccccc3n12)N1CCN(c2ccccn2)CC1	.	-2.7	-4.1	1.1	7.9	-7.9	.	.
Cc1nc(=O)c(-c2ccccc2)c(C)n1CC1CCCO1 (stereo not given)	0.41	3.8	-0.2	-1.4	-3.2	3.2	.	.
O=C(Nc1ccc(C(=O)O)cc1)/C(=C/c1ccc2c(c1)OCO2)NC(=O)c1cccc(Br)c1	0.07	18.6*	-3.0	-1.7	3.2	-3.2	-0.4	-5.3
C[C@H](CO)N1C[C@H](C)[C@@H](CN(C)Cc2cccc3c2OCCCO3)OCc2cnnn2CCCC1=O	.	19.0*	.	.	.	.	-0.4	-2.0
CC(=O)Nc1ccc2c(c1)-c1ccc(F)cc1C2	.	1.9	.	.	-6.1	6.1	.	.
COCCOC(=O)c1c(C)n(C)c2ccc(OC(=O)N3CCOCC3)cc12	0.2	-2.5	-1.2	-11.3	3.8	-3.8	.	.
CCOC(=O)C1CCCN(C(=O)CNC(=O)c2ccc(Br)o2)C1 (stereo not given)	.	8.2	-0.3	.	-10.9	11.0	.	.
COc1ccc2cc(/C=C/C(=O)N3CCN(CC(=O)N4CCCCCC4)CC3)ccc2c1	.	-2.1	0.0	3.2	59.6	-59.6	.	.
Cc1cc(C)c(C#N)c(Nc2ccc(F)cc2)n1	.	8.0	1.7	-0.3	9.8	-9.8	.	.
COC(=O)CSc1ccc(S(=O)(=O)N2CCC(C)CC2)cc1[N+](=O)[O-]	-0.24	16.8*	-1.4	21.2	7.1	-7.1	-0.4	-4.3
CCc1ccc(NC(=O)CSc2nc3nc(C)cc(C)n3n2)cc1	.	17.5*	-1.2	0.3	-7.5	7.5	-0.5	-1.8
CCOC(=O)C1CCCN(S(=O)(=O)c2cc3c4c(c2)CCC(=O)N4CCC3)C1 (stereo not given)	.	-0.8	-2.2	1.8	-19.3	19.3	.	.
Oc1ccc(CN2CCN(c3ccccc3)CC2)c2cccnc12	?	2.6	-4.2	-6.8	20.3	-20.3	.	.
COc1ccc([C@@H]2C[C@H]3[C@@H](CN2S(=O)(=O)c2ccccc2)C(=O)C[C@@H](c2cccc4ccccc24)N3S(=O)(=O)c2ccc(C)cc2)cc1	.	3.0	.	.	.	.	.	.
CCN(CCn1cccn1)C(=O)c1cc(COc2cc(C)ccc2C)on1	.	1.9	-0.3	8.8	37.3	-37.3	.	.
O=C(O)/C=C\C(=O)Nc1ccc(N2CCN(c3ccc(Cl)c(Cl)c3)CC2)cc1	.	35.1*	-1.0	-65.9	7.7	-7.7	-0.6	-1.9
Cc1ccc(S(=O)(=O)Nc2ccc3c(c2)CC(=O)N([C@H](C)CO)C[C@@H](C)[C@H](CN(C)Cc2ccc(-c4ccccc4)cc2)O3)cc1	.	19.0*	-6.1	.	-10.2	10.2	-0.7	18.0*
COc1ccc(-c2cc(-c3ccccc3)nc(SC(C)C(=O)O)c2C#N)cc1 (stereo not given)	.	10.9	-4.0	42.0	-15.6	15.6	.	.
CCCCC(=O)Nc1ccc(NC(=O)c2ccc([N+](=O)[O-])cc2)cc1OC	-0.1	-2.9	0.0	-10.6	29.7	-29.7	.	.
O=C(CSc1ccccc1)NCc1ccco1	.	15.3*	0.2	2.4	2.7	-2.7	-0.5	3.3
Cc1cc(C(=O)CSc2nnc(N)s2)c(C)n1CCc1ccc(F)cc1	0.8	-4.0	-3.4	-23.1	62.4	-62.4	.	.
O=C(C1CCC1)N1CCc2cc(S(=O)(=O)NCCN3CCN(c4ccccc4F)CC3)ccc21	-4.42	14.7*	-2.2	0.6	14.4	-14.4	-0.2	53.9*
CC[C@H](C)[C@H]1O[C@]2(CC[C@@H]1C)C[C@@H]1C[C@@H](CC=C(C)[C@@H](O[C@H]3C[C@H](OC)[C@@H](O[C@H]4C[C@H](OC)[C@@H](O)[C@H](C)O4)[C@H](C)O3)[C@@H](C)C=CC=C3CO[C@@H]4[C@H](O)C(C)=C[C@@H](C(=O)O1)[C@]34O)O2	.	-11.3	-8.3	.	-3.3	3.3	.	.
SMILES	Ins promoter up	m5-HT2A agonist	MIN6 prolif	Calb FLC	SR-BI DiI inh	SR-BI uptake up	OPRM1 ag	HTR2A ag conf
COc1ccccc1CC1S/C(=N/N=C/c2ccco2)NC1=O (stereo not given)	-0.26	1.5	-0.2	?	2.9	-2.9	.	.
Cc1cc(C(C)(C)C)cc(C)c1CC1=NCCN1	.	24.4*	-5.8	-3.2	0.7	-0.7	-0.6	24.3*
O=C(CCN1CCN(c2ccccc2)CC1)N/N=C/c1ccc(O)c(O)c1O	0.21	15.0*	.	113.8*	-22.2	22.2	0.1	51.2*
COc1cc2c(cc1OC)CN(C(=O)c1cc(S(=O)(=O)N3CCOCC3)c(Cl)cc1Cl)CC2	.	1.2	-1.5	13.7	30.4	-30.4	.	.
CN(C)CCN1C(=O)C(=O)/C(=C(/O)c2ccc(S(=O)(=O)N3CCOCC3)cc2)C1c1ccc(F)cc1 (stereo not given)	.	-6.7	2.7	30.3	-36.6	36.6	.	.
Cc1ccc(N(C)S(=O)(=O)c2cccc(C(=O)Oc3ccc4c(C)cc(=O)oc4c3)c2)cc1	0.02	19.1*	-3.7	4.9	-27.8	27.8	-0.5	-3.3
C=CCc1ccccc1OCCn1ccnc1	0.26	15.2*	-0.3	1.2	5.9	-5.9	-0.6	-5.3
COc1ccc(-c2c(-c3cc(OC)cc(OC)c3)n(C)c3ccc(-c4ccc5[nH]ccc5c4)cc23)cc1	.	21.7*	-6.1	.	75.5*	-75.5	-0.5	-3.5
Cc1csc(=O)n1CC(=O)OCc1nnc(-c2ccccc2)o1	.	21.1*	2.2	-9.2	-45.4	45.4	-0.3	-0.9
Cc1cc(NC(=O)c2cccc(S(=O)(=O)N3CCCCC3)c2)no1	.	17.7*	2.9	-14.6	-6.2	6.2	-0.5	-1.3
O=C(Nc1cccc(Cl)c1)Nc1cnccn1	.	-3.8	-2.8	-1.4	-4.9	4.9	.	.
CC1(C(=O)NCc2ccccc2)CN(S(C)(=O)=O)CC(=O)N1C1CC1 (stereo not given)	.	6.3	.	.	.	.	.	.
Cc1ccc(-c2nn(-c3ccccc3)cc2/C=N/NC(=O)c2ccc(Br)o2)cc1	?	3.5	-3.7	-4.1	22.8	-22.8	.	.
Cc1ccc(S(=O)(=O)CC(=O)Nc2nc(C(C)(C)C)cs2)cc1	.	18.8*	0.0	-0.7	6.6	-6.6	-0.1	-1.4
Cc1cc(=O)oc2c(C)c(OC(C)C(=O)NCCCN3CCOCC3)ccc12 (stereo not given)	.	16.3*	-2.5	1.0	-2.5	2.5	-0.4	-4.3
CCn1c(=O)c(C(=O)CN2CCN(S(=O)(=O)c3ccccc3)CC2)c(N)n(Cc2ccccc2)c1=O	-0.63	1.6	-1.7	-5.1	-4.0	4.0	.	.
N#CCc1nc(-c2cc3ccccc3oc2=O)cs1	-0.22	-0.8	2.3	?	-3.5	3.5	.	.
Cc1cc(NS(=O)(=O)c2ccc(NC(=S)NC(=O)c3cccc(S(=O)(=O)N(C)C)c3)cc2)no1	-0.06	15.5*	-1.9	8.3	-1.4	1.4	-0.7	-4.1
